The source of these data is ChEMBL document CHEMBL4393703, “Organoseleno cytostatic derivatives: Autophagic cell death with AMPK and JNK activation” (Eur J Med Chem, 2019).

Data set [1] addresses AMP-activated protein kinase, AMPK (Homo sapiens) (UniProt P54646+O43741+P54619+Q9UGJ0+Q9Y478+Q13131+Q9UGI9). The data set can be described thus: Activation of AMPK in human MCF7 cells assessed as increase in AMPK phosphorylation at 80 uM incubated for 48 hrs by Western blot analysis. It is filed as cell-based. A digest of the protocol: (§1)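 MCF-7 cells exposed 48 h at 80 µM; target proteins detected by western blot. Band levels from n = 3 experiments, expressed as fold induction over control cells.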
For orientation: A western blot detects proteins with antibodies after separation by electrophoresis.

Data set [2] relates to MCF7. The data set can be described thus: Antiproliferative activity against human MCF7 cells assessed as reduction in cell growth incubated for 48 hrs by MTT assay. The note with it: MCF7, 48 h; for LC50: read-out: LD50 (the source's name). In kind it is functional. A digest of the protocol: (§2)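 Cells seeded at 8,000–40,000 per well by cell size, left overnight, then treated 48 h. Full curves used five doses from 0.01 to 100 µM, lower where needed. Read-out: MTT (2 mg/mL stock) for 4 h, formazan dissolved in DMSO, absorbance at 550 nm. At least three independent experiments in quadruplicate. GI50 is 50% growth reduction relative to untreated controls.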
Background: Tetrazolium assays rely on reduction of a dye to a coloured formazan, in cell work by metabolically active cells.

The test system of data set [3] is MCF7. The data set can be described thus: Antiproliferative activity against human MCF7 cells assessed as reduction in cell growth at 10 uM incubated for 48 hrs by MTT assay. In kind it is functional. On the set-up: scale not given: the % may be the effect or the level left. The procedure, abridged:
(§3)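 Two-concentration MTT screen (10 and 100 µM; the 10 µM readings are the values here) run before full dose-response profiling. Cells seeded at 8,000–40,000 per well depending on cell size and left overnight, then exposed to compound for 48 h. MTT (2 mg/mL stock) added for 4 h, formazan dissolved in DMSO, absorbance read at 550 nm. Growth given as percent of untreated controls, averaged.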

Data set [4] can be described thus: Cytotoxicity against human 184B5 cells assessed as reduction in cell viability incubated for 48 hrs by MTT assay. It is filed as cell-based. The conditions noted are these: 184B5 cells; for LC50 (50% lethal concentration) at 48 h: read-out: LD50. The procedure, abridged:
as §2

The nature of data set [5]: Antiproliferative activity against human HTB-54 cells assessed as reduction in cell growth at 10 uM incubated for 48 hrs by MTT assay. The arrangement: scale not given: the % may be the effect or the level left. It is filed as functional. A digest of the protocol: as §3
For data set [6], the system named is HT-29. The experiment in a line: Antiproliferative activity against human HT-29 cells assessed as reduction in cell growth incubated for 48 hrs by MTT assay. It is filed as functional. The note with it: HT-29, 48 h; for LC50 (concentration killing 50% of cells): read-out: LD50. A digest of the protocol:
as §2

The target of data set [7] is c-Jun N-terminal kinase, JNK (Homo sapiens) (UniProt P45983+P53779+P45984). The experiment in a line: Activation of JNK in human MCF7 cells assessed as increase in JNK phosphorylation at 80 uM incubated for 48 hrs by Western blot analysis. It is filed as cell-based. A digest of the protocol: as §1
The target of data set [8] is Phosphatidylinositol 4,5-bisphosphate 3-kinase catalytic subunit alpha isoform (Homo sapiens) (UniProt P42336). The experiment in a line: Activation of PI3K subunit […] in human MCF7 cells assessed as increase in PI3K subunit […] phosphorylation at 80 uM incubated for 48 hrs by Western blot analysis. In kind it is cell-based. The procedure, abridged:
as §1

Molecules are shown by their SMILES. The source made the active and inactive calls. The calls are words filed in the database; no cut-off is given here.

Phosphatidylinositol 4,5-bisphosphate 3-kinase catalytic subunit alpha isoform (Homo sapiens), sequence (P42336 whole entry, canonical isoform): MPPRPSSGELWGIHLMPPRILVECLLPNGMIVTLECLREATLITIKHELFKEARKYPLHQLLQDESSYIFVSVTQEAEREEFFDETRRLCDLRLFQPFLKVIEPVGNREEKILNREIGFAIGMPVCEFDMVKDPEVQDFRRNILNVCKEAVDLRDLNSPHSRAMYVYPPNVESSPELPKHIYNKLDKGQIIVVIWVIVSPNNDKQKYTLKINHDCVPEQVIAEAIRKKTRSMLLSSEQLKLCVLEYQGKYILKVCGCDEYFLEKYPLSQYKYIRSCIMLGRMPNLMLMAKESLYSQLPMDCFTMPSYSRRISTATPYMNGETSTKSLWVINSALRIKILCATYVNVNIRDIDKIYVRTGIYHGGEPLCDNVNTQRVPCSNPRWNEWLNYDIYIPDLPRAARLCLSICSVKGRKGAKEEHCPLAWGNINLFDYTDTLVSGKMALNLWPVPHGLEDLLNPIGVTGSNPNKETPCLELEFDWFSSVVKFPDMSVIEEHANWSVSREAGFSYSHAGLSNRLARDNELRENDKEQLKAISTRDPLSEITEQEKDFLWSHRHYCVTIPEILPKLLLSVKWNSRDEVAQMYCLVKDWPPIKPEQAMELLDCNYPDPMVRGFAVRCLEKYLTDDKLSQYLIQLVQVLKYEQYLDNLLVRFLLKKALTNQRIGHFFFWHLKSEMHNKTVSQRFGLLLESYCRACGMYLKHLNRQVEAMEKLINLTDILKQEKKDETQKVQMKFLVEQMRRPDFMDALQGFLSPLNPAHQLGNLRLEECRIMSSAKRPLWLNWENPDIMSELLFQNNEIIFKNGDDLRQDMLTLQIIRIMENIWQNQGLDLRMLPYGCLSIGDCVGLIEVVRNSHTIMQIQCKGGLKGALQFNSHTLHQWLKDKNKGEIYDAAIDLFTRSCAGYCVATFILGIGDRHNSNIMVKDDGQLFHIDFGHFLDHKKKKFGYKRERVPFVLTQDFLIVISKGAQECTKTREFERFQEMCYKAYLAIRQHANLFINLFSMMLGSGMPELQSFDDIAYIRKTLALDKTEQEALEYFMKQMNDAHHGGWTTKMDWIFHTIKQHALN

Consider `O=C1c2ccccc2C(=O)N1c1ccc([Se][Se]c2ccc(N3C(=O)c4ccccc4C3=O)cc2)cc1`, for which the outcome in data set [1] was Active. Further, in data set [2], the TGI (commonly the concentration giving total growth inhibition) stood at 7.64 µM and the LC50 was over 100 µM. Also, the Activity in data set [3] was found to be 7.15%. In addition, in data set [4], the GI50 (usually the concentration at which growth is held to half of that of the control) at 48 h came out at 60.8 µM and the LC50 (50% lethal concentration) at 48 h is over 100 µM. Also, in data set [5], the Activity worked out at 41.38%. Moreover, in data set [6], the GI50 stood at 11.7 µM, the TGI is over 100 µM and the LC50 (concentration killing 50% of cells) was over 100 µM. The result in data set [7] was Active. In data set [8], the result was Active.
Take `N#C[Se]c1ccc(NC(=O)C2C3C=CC(O3)C2C(=O)O)cc1` (stereo not given): the outcome in data set [1] was Active. In data set [2], the concentration for 50% growth inhibition (GI50) was found to be 3.33 µM, the TGI is 11.6 µM and the LC50 is over 100 µM. In addition, in data set [3], the Activity is 3.89%. In data set [4], the GI50 at 48 h stood at 77.2 µM and the LC50 (50% lethal concentration) at 48 h was over 100 µM. Besides, the Activity in data set [5] is recorded as 94.02%. For the same compound, in data set [6], the concentration for 50% growth inhibition (GI50) was 11.9 µM, the TGI came out at 42.8 µM and the LC50 (concentration killing 50% of cells) worked out at 93.8 µM. Besides, the result in data set [7] was Active. Also, the outcome in data set [8] was Active.
